The values that follow come from PMC3182555 (Nature chemical biology, 2011).

The target in assay [1] is T1, β2-microglobulin (β2m) (Homo sapiens, UniProt P61769). As to the kind of experiment: ESI-IMS-MS of non-covalent complexes. The assay is classed as biochemical. In outline: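 45 μM β2m at pH 2.5 with test compound (0–1125 μM), shaken at 600 rpm, 25 °C, 48 h, three or more replicates pooled. Spun at 16,300x g for 30 min. Supernatant run on SDS-PAGE, and bands quantified as percent soluble protein versus compound:β2m molar ratio. Binding: 38 μM β2m, 10 mM ammonium formate pH 2.5, 40 or 400 μM compound, 10% acetonitrile, ESI-IMS-MS at 70 V cone.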
T1 sequence (P61769 21-119): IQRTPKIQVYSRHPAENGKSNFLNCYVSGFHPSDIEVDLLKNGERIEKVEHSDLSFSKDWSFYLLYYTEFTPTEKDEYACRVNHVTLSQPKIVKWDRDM

For assay [2], the target named is T1, β2-microglobulin (β2m). Briefly: ESI-IMS-MS of non-covalent complexes. The assay is classed as binding.

On to `CO[C@H]1/C=C/O[C@@]2(C)Oc3c(C)c(O)c4c(O)c(cc(O)c4c3C2=O)NC(=O)/C(C)=C\C=C\[C@H](C)[C@H](O)[C@@H](C)[C@@H](O)[C@@H](C)[C@H](OC(C)=O)[C@@H]1C` [rifamycin SV], for which the concentration for half-maximal inhibition (IC50) (usually the concentration that gives 50% inhibition) in assay [1] was approximately 300 µM. For the compound `CO[C@H]1/C=C/O[C@@]2(C)Oc3c(C)c(O)c4c(O)c(c5c(nc6cc(C)ccn65)c4c3C2=O)NC(=O)/C(C)=C\C=C\[C@H](C)[C@H](O)[C@@H](C)[C@@H](O)[C@@H](C)[C@H](OC(C)=O)[C@@H]1C` [rifaximin], the “ESI-IMS-MS of non-covalent complexes” value in assay [2] is given as “Instead, only the most compact conformer shows binding to this ligand (Figure 4c)”.
